Measured values published in ChEMBL document CHEMBL4422684, “Identification of novel lysine demethylase 5-selective inhibitors by inhibitor-based fragment merging strategy” (Bioorg Med Chem, 2019).

What was measured:
[1] = target: T1, Lysine-specific demethylase 3A (Homo sapiens) (UniProt Q9Y4C1); test: Inhibition of human N-terminal FLAG-tagged KDM3A (2 to 1321 residues) expressed in baculovirus infected Sf9 insect cells at 25 uM using H3(1-21)K9(Me1)-GGK(Biotin)/2-OG as substrate measured after 1 hr by Alphalisa assay relative to control
T1 sequence (whole entry): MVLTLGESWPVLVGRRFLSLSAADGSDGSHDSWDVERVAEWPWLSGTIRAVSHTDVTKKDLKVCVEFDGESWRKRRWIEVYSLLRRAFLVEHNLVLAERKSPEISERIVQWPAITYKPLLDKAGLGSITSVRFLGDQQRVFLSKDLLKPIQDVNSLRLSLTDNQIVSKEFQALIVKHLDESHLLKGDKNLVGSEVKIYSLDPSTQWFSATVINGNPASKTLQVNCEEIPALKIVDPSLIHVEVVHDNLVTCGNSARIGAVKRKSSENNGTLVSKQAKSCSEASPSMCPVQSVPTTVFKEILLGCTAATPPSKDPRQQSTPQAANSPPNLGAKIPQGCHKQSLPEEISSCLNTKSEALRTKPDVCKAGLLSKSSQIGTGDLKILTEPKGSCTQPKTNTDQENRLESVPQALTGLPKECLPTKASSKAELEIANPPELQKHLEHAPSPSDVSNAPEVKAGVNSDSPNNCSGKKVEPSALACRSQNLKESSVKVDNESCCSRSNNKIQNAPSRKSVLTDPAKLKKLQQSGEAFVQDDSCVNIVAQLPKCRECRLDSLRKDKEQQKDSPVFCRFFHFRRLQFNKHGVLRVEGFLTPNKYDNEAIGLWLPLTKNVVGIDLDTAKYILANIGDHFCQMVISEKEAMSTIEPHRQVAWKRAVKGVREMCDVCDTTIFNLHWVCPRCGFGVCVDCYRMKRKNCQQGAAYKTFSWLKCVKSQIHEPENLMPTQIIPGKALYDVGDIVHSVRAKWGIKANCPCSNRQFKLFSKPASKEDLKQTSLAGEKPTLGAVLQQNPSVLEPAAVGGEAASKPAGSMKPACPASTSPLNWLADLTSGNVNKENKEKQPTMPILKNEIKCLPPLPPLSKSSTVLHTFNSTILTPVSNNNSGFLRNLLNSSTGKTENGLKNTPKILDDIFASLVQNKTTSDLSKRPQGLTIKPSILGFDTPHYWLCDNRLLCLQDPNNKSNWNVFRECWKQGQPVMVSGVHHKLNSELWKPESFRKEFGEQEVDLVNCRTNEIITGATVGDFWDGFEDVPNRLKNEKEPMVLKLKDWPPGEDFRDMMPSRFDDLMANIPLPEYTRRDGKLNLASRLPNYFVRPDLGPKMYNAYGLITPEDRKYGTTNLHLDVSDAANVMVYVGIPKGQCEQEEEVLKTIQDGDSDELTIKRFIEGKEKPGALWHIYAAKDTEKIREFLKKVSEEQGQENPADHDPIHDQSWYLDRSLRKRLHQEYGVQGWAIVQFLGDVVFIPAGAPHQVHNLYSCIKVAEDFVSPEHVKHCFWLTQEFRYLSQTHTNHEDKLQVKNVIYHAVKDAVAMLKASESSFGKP
Procedure, shortened: (§1)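 AlphaLISA demethylase assay in 50 mM HEPES pH 7.5, 0.1% BSA, 0.01% Tween 20 with DMSO. Enzyme and inhibitor combined, then peptide plus 2-OG (50 µM), Fe(II) (5 µM) and ascorbate (100 µM) in the added mix; 1 h at room temperature with shaking.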

[2] = target: T2, Lysine-specific demethylase 2A (Homo sapiens, UniProt Q9Y2K7); test: Inhibition of human N-terminal FLAG/Avi-tagged KDM2A (2 to 700 residues) expressed in baculovirus infected Sf9 insect cells using H3(21-44)-K36(Me2)-GK(Biotin)/2-OG as substrate measured after 1 hr by Alphalisa assay; procedure, shortened: as §1
T2 sequence (Q9Y2K7 whole entry): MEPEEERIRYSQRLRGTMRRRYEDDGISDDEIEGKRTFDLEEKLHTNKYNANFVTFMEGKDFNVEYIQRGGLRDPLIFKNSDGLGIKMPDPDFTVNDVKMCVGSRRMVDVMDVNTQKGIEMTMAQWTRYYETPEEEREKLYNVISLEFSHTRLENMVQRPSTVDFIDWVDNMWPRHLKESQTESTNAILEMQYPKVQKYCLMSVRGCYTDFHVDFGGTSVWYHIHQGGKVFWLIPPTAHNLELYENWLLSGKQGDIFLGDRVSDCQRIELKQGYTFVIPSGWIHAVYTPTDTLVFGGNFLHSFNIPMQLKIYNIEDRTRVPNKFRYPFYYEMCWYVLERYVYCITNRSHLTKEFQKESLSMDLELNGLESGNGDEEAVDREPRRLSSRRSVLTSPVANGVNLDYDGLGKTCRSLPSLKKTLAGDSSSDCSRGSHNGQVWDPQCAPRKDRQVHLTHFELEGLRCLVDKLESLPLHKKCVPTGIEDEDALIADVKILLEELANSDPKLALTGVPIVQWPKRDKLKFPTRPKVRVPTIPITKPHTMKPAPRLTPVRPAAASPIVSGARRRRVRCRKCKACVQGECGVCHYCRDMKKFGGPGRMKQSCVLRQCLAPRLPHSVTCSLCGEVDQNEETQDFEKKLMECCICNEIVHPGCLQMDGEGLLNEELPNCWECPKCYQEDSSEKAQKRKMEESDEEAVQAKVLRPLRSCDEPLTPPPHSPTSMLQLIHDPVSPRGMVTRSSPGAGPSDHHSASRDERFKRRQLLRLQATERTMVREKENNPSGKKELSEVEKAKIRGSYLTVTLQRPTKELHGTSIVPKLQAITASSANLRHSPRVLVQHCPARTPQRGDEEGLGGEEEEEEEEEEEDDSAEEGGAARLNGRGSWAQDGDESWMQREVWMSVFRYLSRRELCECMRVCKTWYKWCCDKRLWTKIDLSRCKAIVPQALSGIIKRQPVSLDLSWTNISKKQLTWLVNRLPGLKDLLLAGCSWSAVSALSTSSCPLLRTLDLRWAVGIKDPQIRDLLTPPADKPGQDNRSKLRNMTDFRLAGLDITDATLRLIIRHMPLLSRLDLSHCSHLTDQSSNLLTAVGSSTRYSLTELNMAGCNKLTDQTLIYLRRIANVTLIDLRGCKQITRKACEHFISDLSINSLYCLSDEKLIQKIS

CCCCCCN(C)Cc1ccc(-c2[nH]c3c(C#N)cnn3c(=O)c2C(C)C)cc1
inhibition [1]: 13% | IC50 [2]: > 50 µM
